The values that follow come from ChEMBL document CHEMBL1125002, “Antiarthritic and suppressor cell inducing activity of azaspiranes: structure-function relationships of a novel class of immunomodulatory agents” (J Med Chem, 1990).

Calls of active or inactive are those of the source. The rule behind the calls is not given here.

In assay [1] the test system is Rattus norvegicus. The experiment in a line: Adjuvant arthritic rat activity determined with respect to spirogermanium at a dose of 30 mg/kg. The class given is functional. Summed up:
(§1)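 Lewis rats given adjuvant on day 0. Drug homogenized in aqueous 0.5% gum tragacanth, given orally at 10 mL/kg daily on days 0–10. Volume of the noninjected (secondary) hind paw measured on day 16 by mercury displacement. Activity is relative to non-drug controls and scaled to spirogermanium at 30 mg/kg, which is set at 1.00. Significance by Student's t test.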

Assay [2] deals with Rattus norvegicus. The experiment in a line: Total starting number of animals upon administration at a dose of 30 mg/kg; 8/8. The class given is functional.
Assay [3] has as its system Rattus norvegicus. In words: Adjuvant arthritic rat activity with respect to spirogermanium at a dose of 10 mg/kg. The class given is functional.
Assay [4] has as its system Rattus norvegicus. In words: Total starting number of animals upon administration at a dose of 30 mg/kg; 7/7. It counts as functional.
Assay [5] has as its system Rattus norvegicus. In words: Total starting number of animals upon administration at a dose of 10 mg/kg; 7/7. The class given is functional.
In assay [6] the test system is Rattus norvegicus. The experiment in a line: Total starting number of animals upon administration at a dose of 90 mg/kg; 0/7. It counts as functional.
For assay [7], the system named is Rattus norvegicus. The experiment in a line: Adjuvant arthritic rat activity with respect to spirogermanium at a dose of 7.5 mg/kg. The class given is functional. The method in brief: as §1
The subject of assay [8] is Rattus norvegicus. In words: Total starting number of animals upon administration at a dose of 15 mg/kg; 2/8. The class given is functional.
Assay [9] has as its system Rattus norvegicus. The experiment in a line: Total starting number of animals upon administration at a dose of 7.5 mg/kg; 8/8. It counts as functional.
Assay [10] deals with Rattus norvegicus. In words: Total starting number of animals upon administration at a dose of 30 mg/kg; 0/8. The class given is functional.
The test system of assay [11] is Rattus norvegicus. In words: (§2) Adjuvant arthritic rat activity with respect to spirogermanium at a dose of 60 mg/kg. It counts as functional. Summed up: as §1
The subject of assay [12] is Rattus norvegicus. In words: Total starting number of animals upon administration at a dose of 60 mg/kg; 8/8. The class given is functional.
Assay [13] has as its system Rattus norvegicus. In words: Adjuvant arthritic rat activity with respect to spirogermanium at a dose of 15 mg/kg. It counts as functional. Summed up:
as §1

The test system of assay [14] is Rattus norvegicus. In words: Total starting number of animals upon administration at a dose of 15 mg/kg; 8/8. It counts as functional.
Assay [15] deals with Rattus norvegicus. In words: Total starting number of animals upon administration at a dose of 30 mg/kg; 5/6. It counts as functional.
Assay [16] relates to Rattus norvegicus. In words: Total starting number of animals upon administration at a dose of 30 mg/kg; 6/6. It counts as functional.
Assay [17] deals with Rattus norvegicus. In words: Adjuvant arthritic rat activity with respect to spirogermanium at a dose of 30 mg/kg. It counts as functional. The method in brief:
as §1

The subject of assay [18] is Rattus norvegicus. The experiment in a line: Adjuvant arthritic rat activity with respect to spirogermanium at a dose of 30 mg/kg, active. The class given is functional, organism-based. Further details: dose 30 mg/kg.
The subject of assay [19] is Rattus norvegicus. The experiment in a line: Adjuvant arthritic rat activity with respect to spirogermanium at a dose of 15 mg/kg, inactive. The class given is functional, organism-based. The arrangement: dose 15 mg/kg.
In assay [20] the test system is Rattus norvegicus. In words: Total starting number of animals upon administration at a dose of 15 mg/kg; 0/7. It counts as functional, organism-based. The arrangement: dose 15 mg/kg.
Assay [21] relates to Rattus norvegicus. In words: Total starting number of animals upon administration at a dose of 30 mg/kg; 0/7. It counts as functional.
The test system of assay [22] is Rattus norvegicus. The experiment in a line: Total starting number of animals upon administration at a dose of 60 mg/kg; 0/7. It counts as functional, organism-based. The arrangement: dose 60 mg/kg.
The subject of assay [23] is Rattus norvegicus. The description is as §2. The class given is functional. This is another data set of the same source.
For assay [24], the system named is Rattus norvegicus. The experiment in a line: Total starting number of animals upon administration at a dose of 30 mg/kg; 7/8. The class given is functional.
In assay [25] the test system is Rattus norvegicus. In words: Total starting number of animals upon administration at a dose of 30 mg/kg; 3/8. It counts as functional.
Assay [26] relates to Rattus norvegicus. The experiment in a line: Total starting number of animals upon administration at a dose of 15 mg/kg; 1/8. It counts as functional.
Assay [27] concerns Rattus norvegicus. The experiment in a line: Total starting number of animals upon administration at a dose of 60 mg/kg; 0/6. It counts as functional.
Assay [28] concerns Rattus norvegicus. The experiment in a line: Total starting number of animals upon administration at a dose of 60 mg/kg; 5/8. It counts as functional.
Assay [29] deals with Rattus norvegicus. In words: Adjuvant arthritic rat activity with respect to spirogermanium at a dose of 25 mg/kg. The class given is functional.
For assay [30], the system named is Rattus norvegicus. The experiment in a line: Total starting number of animals upon administration at a dose of 25 mg/kg; 7/7. The class given is functional.

In the case of `CCCCN(CCCC)CCCN1CCC2(CCC(CCC)(CCC)CC2)C1`, in assay [1], the Activity amounted to 0.07. The molecule also gave a Survival in [2] of 8.

On to `CCC1(CC)CCC2(CCN(CCCN(C)C)CC2)CC1`, for which the Activity in assay [3] was 0.03; in assay [1], 0.3. Further, the Survival in [4] amounted to 7; in assay [5], 7; in assay [6], 0.

`CCCCC1(CCCC)CCC2(CCN(CCCN(C)C)C2)CC1`: in assay [7], the Activity is listed as 0.41. The Survival in assay [8] amounted to 2; in [9] it was 8; in [10], 0.

As for `CN(C)CCCN1CCC2(CC3CCC2C3)C1.Cl` (stereo not given), the Activity in assay [11] is on record as 0.1; in assay [1], 0. Besides, the Survival in assay [2] and in assay [12] was 8 each time.

Turning to `CCCC1(CCC)CCC2(CCN(CCCN3CCCC3)C2)CC1`, the Activity in assay [1] is 1.03. Further, the Survival in [2] is recorded as 8.

Consider `CC[Si]1(CC)CCC2(CCN(CCCN(C)C)C2)CC1`, for which the Activity in assay [13] came to 0.27; in assay [1], 0.92. Besides, the Survival in [2] and in [14] was 8 in each case.

Consider `CN(C)CCCN1CCC2(CCC(C(C)(C)C)CC2)CC1`, for which the Activity in [3] is recorded as 0.04; in assay [1] it was 0.33. Moreover, the Survival in [4] is 7; in assay [5], 7; in assay [6], 0.

Take `CCCC1(CCC)CCC2(CCN(CCCN3CCCCC3)C2)CC1`: in [1], the Activity worked out at 1.7. The molecule also returned a Survival in assay [2] of 8.

`CCCC1(CCC)CCC2(CCN(CCCN)C2)CC1`: the Activity in [1] came to 0.91. This molecule returned a Survival in assay [15] of 5.

Turning to `CCCC1(CCC)CCC2(CCN(CCCO)C2)CC1.Cl`, the Activity in assay [11] stood at 0.31. The Survival in assay [12] worked out at 8.

For `CCCC1(CCC)CCC2(CCN(CCCNC(C)=O)C2)CC1`, the Activity in assay [1] is on record as 0.24. In assay [16], the Survival turned out to be 6.

Turning to `CN(C)CCCN1CC2C3CCC(CC3)C2C1.Cl` (stereo not given), the Activity in assay [1] was 0.35. In addition, the Survival in assay [2] is given as 8.

In assay [2], `CCCCCCCCCCC1CCC2(CC1)CCN(CCCN(C)C)C2` (stereo not given) had a Survival of 8. Further, the Activity in assay [17] was found to be 0.78.

Consider “[3-(8,8-Diethyl-2-aza-8-germa-spiro[4.5]dec-2-yl)-propyl]-dimethyl-amine”, for which, in assay [18], the outcome was Active. Besides, the result in [19] was inactive. In addition, the Survival in assay [20], in [21] and in assay [22] was 0 throughout.

In the case of `CN(C)CCCN1CCC2(CCC(C(C)(C)C)CC2)C1` (stereo not given), the Activity in [1] amounted to 0.31. The molecule further yielded a Survival in assay [2] of 8.

For `CCCCCC1(CCCCC)CCC2(CCN(CCCN(C)C)CC2)CC1`, the Activity in assay [7] and in assay [13] was 0.18 each time. In addition, the figures for the Survival in assay [14], in [9] and in assay [10] were 8, 8 and 0, respectively.

Take `CN(C)CCCN1CCC2(CCCCC2)C1`: the Activity in assay [1] is given as 0.27. The molecule also showed a Survival in [2] of 8.

The molecule `CN(C)CCCN1CCC2(CC[Si](C)(C)CC2)C1` displayed a Survival in assay [2] of 0. Moreover, in assay [23], the Activity turned out to be 0.

With `CCCC1(CCC)CCC2(CC1)CC[N+](C)(CCC[N+](C)(C)C)C2` (stereo not given), in [1], the Activity came out at 0.05. In assay [2], this molecule displayed a Survival of 8.

Regarding `CCCC1(CCC)CCC2(CCN(CCCCCN(C)C)C2)CC1`, the Activity in [1] stood at 0.82. The same molecule yielded a Survival in assay [2] of 8.

Consider `CCCC1(CCC)CCC2(CCN(CCCN(CC)CC)C2)CC1` [ATIPRIMOD], for which the Activity in assay [1] is recorded as 1.42. Besides, in assay [2], the Survival turned out to be 8.

As to `CCCC1(CCC)CCC2(CCN(CCN(C)C)C2)CC1`, in assay [1], the Activity came out at 0. This molecule also came in with a Survival in assay [2] of 8.

For `CN(C)CCCN1CCC2(CCC(c3ccccc3)CC2)C1` (stereo not given), in [1], the Activity is 0.25. For the same molecule, the Survival in [2] is recorded as 8.

In the case of `CCC1(CC)CCC2(CCN(CCCN(C)C)C2)CC1`, the Activity in assay [3] was 0.1; in [1], 0.57. For the same molecule, the results for the Survival in assay [4], in [5] and in [6] were 7, 7 and 0, respectively.

Consider `CN(C)CCCN1CCC2(CCCCC2)CC1`, for which, in [1], the Activity was found to be 0.2. The same molecule displayed a Survival in assay [2] of 8.

Regarding `CN(C)CCCN1CCC2(CCCCCC2)C1.Cl`, the Activity in assay [1] amounted to 0.2. Also, the Survival in assay [2] came out at 8.

Turning to `CC1CCC2(CC1)CCN(CCCN(C)C)CC2`, the Activity in assay [1] was found to be 0.25. The same molecule gave a Survival in assay [2] of 8.

Take `CCCC1(CCC)CCC2(CCN(CCCCN(C)C)C2)CC1`: the Activity in assay [1] was 0.46. For the same molecule, in assay [2], the Survival was 8.

On to `CC(C)CC1(CC(C)C)CCC2(CCN(CCCN(C)C)C2)CC1`, for which, in assay [1], the Activity worked out at 0.97. In assay [24], this molecule had a Survival of 7.

Turning to `CCCN(CCC)CCCN1CCC2(CCC(CCC)(CCC)CC2)C1`, in assay [1], the Activity is recorded as 0.43. The molecule also returned a Survival in assay [2] of 8.

As for `CCCC1(CCC)CCC2(CCN(CCCN(C)C)CC2)CC1`, the Activity in assay [1] is on record as 1.02. In assay [25], this molecule displayed a Survival of 3.

Consider `CN(C)CCCN1CCC2(CCC(C)(C)CC2)C1`, for which, in assay [1], the Activity is 0.12. The Survival in assay [2] is recorded as 8.

With `CC1CCCC2(CCN(CCCN(C)C)C2)C1.Cl` (stereo not given), the Activity in assay [1] is 0. In addition, the Survival in assay [2] came to 8.

As to `CCCC1(CCC)CCC2(CCN(CCCCCCN(C)C)C2)CC1`, in [1], the Activity is on record as 1.2. For the same molecule, the Survival in assay [2] stood at 8.

`CCCC1(CCC)CCC2(CCN(CCCN3CCOCC3)C2)CC1.Cl`: the Activity in assay [13] and in assay [1] was 0 throughout. The Survival in assay [26] worked out at 1; in assay [21] it was 0.

Take `CCCC1(CCC)CCC2(CCN(CCCCCCCN(C)C)C2)CC1`: the Survival in assay [2] was 8. In addition, in [17], the Activity was 1.57.

For the molecule `CCCC1(CCC)CCC2(CCN(CCCNC)C2)CC1`, the Activity in assay [1] came to 1.55. The molecule also had a Survival in assay [16] of 6.

As for `CCCC1(CCC)CCC2(CCN(CCCN(C)C)C2)CC1`, the Activity in [13] was determined as 0.18; in assay [1], 1.35. Moreover, the figures for the Survival in assay [2], in assay [14] and in [27] were 8, 8 and 0, respectively.

Consider `CN(C)CCCN1CCC2(CCC3(CCCCCC3)CC2)C1`, for which the Activity in [11] came out at 1.7; in assay [1], 0.22. Moreover, the figures for the Survival in assay [2] and in assay [28] were 8 and 5, respectively.

Turning to `CN(C)CCCN1CCC2(CCSCC2)C1`, the Activity in [29] is reported as 0. This molecule gave a Survival in assay [30] of 7.

For the molecule `CCCCCC1(CCCCC)CCN(CCCN(C)C)C1.Cl`, the Activity in [1] came to 0.19. For the same molecule, in assay [2], the Survival is 8.
